Laboratory results reported in ChEMBL document CHEMBL1125331, “6-Hydroxy-3-n-propyl-2,3,4,5-tetrahydro-1H-3-benzazepine and analogs: new centrally acting 5-HT1A receptor agonists” (J Med Chem, 1992).

Assays:
[1] = molecular target: T1, 5-hydroxytryptamine receptor 1A (Rattus norvegicus, UniProt P19327); assay: Inhibitory activity against 5-hydroxytryptamine 1A receptor in rats, using [3H]8-OH-DPAT as radioligand
T1 sequence (P19327 whole entry): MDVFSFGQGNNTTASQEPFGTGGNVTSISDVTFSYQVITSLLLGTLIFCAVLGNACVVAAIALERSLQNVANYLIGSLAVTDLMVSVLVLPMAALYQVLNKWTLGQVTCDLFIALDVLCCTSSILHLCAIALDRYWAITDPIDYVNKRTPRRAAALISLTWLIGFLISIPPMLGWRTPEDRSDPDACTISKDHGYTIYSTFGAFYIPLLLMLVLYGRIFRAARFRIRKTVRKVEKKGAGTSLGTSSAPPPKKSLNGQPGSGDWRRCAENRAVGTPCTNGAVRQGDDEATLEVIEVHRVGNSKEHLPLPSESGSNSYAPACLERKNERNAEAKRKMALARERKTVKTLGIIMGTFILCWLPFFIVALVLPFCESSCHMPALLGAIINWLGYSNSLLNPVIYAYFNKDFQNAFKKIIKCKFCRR
Outline: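 Rat whole-brain membranes (minus brainstem and cerebellum) in 50 mM Tris pH 8.0 with 120 mM NaCl, 4 mM CaCl2, 4 mM MgCl2 and 10 μM pargyline. Rapid filtration, then scintillation counting. Nonspecific binding defined with 10 μM 5-HT. IC50 by semi-log plot and linear regression.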

D(2) dopamine receptor = D(2) dopamine receptor (Rattus norvegicus, UniProt P61169); assay: Inhibitory activity against Dopamine receptor D2 in rats using [3H]spiperone as radioligand
Outline: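 Rat striatal membranes in 50 mM potassium phosphate buffer pH 7.4 were incubated with 0.5 nM [3H]spiperone for 10 min at 37 °C. Specific binding was defined with 10 μM 6,7-ADTN.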

Rattus norvegicus [2] = assay: Effect evaluated in vivo on 5-HTP accumulation in limbic system at a dose 3.1 umol/kg (p.o.); format: functional
Outline: (§1)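 Oral dosing in male Sprague-Dawley rats (200–300 g) pretreated with reserpine 5 mg/kg sc 18 h before. After decarboxylase inhibition with NSD 1015, brain 5-HTP or dopa accumulation (HPLC-electrochemical detection) indexed 5-HT synthesis, DA synthesis (limbic) or NE synthesis (hemispheres, mainly cortex).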

Rattus norvegicus [3] = assay: Effect evaluated in vivo on 5-HTP accumulation in limbic system at a dose 3.1 umol/kg (s.c.); format: functional
Outline: (§2)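 Male Sprague-Dawley rats (200–300 g) were pretreated with reserpine 5 mg/kg sc 18 h before. Test compound was given sc at 5 mL/kg in neutral solution. 5-HT synthesis rate was indexed by […] 5-HTP accumulation after decarboxylase inhibition with NSD 1015, measured by HPLC-electrochemical detection. Dose-response used 4–6 dose levels, n = 4.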

Rattus norvegicus [4] = assay: Effect evaluated in vivo on 5-HTP accumulation in limbic system at a dose 50 umol/kg (p.o.); format: functional; outline: as §1
Rattus norvegicus [5] = assay: Effect evaluated in vivo on 5-HTP accumulation in rats limbic system at a dose 50 umol/kg (s.c.); format: functional; outline: as §2
Rattus norvegicus [6] = assay: Effect evaluated in vivo on 5-HTP accumulation in NE-rich hemispheres at a 0.78 dose uM/kg(sc); format: functional
Outline: (§3)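 Male Sprague-Dawley rats (200–300 g) were pretreated with reserpine 5 mg/kg sc 18 h beforehand. Test drug was given at neutral pH, 5 mL/kg. Aromatic amino acid decarboxylase was blocked with NSD 1015. 5-HTP in the dissected brain region was assayed by HPLC with electrochemical detection.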

Rattus norvegicus [7] = assay: Effect evaluated in vivo on 5-HTP accumulation in NE-rich hemispheres at a 0.80 dose uM/kg(po); format: functional; outline: as §3
Rattus norvegicus [8] = assay: Effect evaluated in vivo on 5-HTP accumulation in corpus striatum at a dose 12.5 umol/kg (p.o.); format: functional; outline: as §3
Rattus norvegicus [9] = assay: Effect evaluated in vivo on 5-HTP accumulation in corpus striatum at a dose 12.5 umol/kg (s.c.); format: functional; outline: as §3
Rattus norvegicus [10] = assay: Effect evaluated in vivo on 5-HTP accumulation in corpus striatum at a dose 3.1 umol/kg (p.o.); format: functional; outline: as §3
Rattus norvegicus [11] = assay: Effect evaluated in vivo on 5-HTP accumulation in corpus striatum at a dose 3.1 umol/kg (s.c.); format: functional; outline: as §3
Rattus norvegicus [12] = assay: Effect evaluated in vivo on 5-HTP accumulation in corpus striatum at a dose 50 umol/kg (p.o.); format: functional; outline: as §3
Rattus norvegicus [13] = assay: Effect evaluated in vivo on 5-HTP accumulation in corpus striatum after perioral administration; format: functional; outline: as §3
Rattus norvegicus [14] = assay: Effect evaluated in vivo on 5-HTP accumulation in limbic system after perioral administration; format: functional; outline: as §3
Rattus norvegicus [15] = assay: Effect evaluated in vivo on 5-HTP accumulation in limbic system after subcutaneous administration; format: functional; conditions: sc; outline: as §3
Rattus norvegicus [16] = assay: Effect evaluated in vivo on 5-HTP accumulation synthesis in NE-rich hemispheres after perioral administration; format: functional; outline: as §1
Rattus norvegicus [17] = assay: Effect evaluated in vivo on NE synthesis in NE-rich hemispheres after subcutaneous administration; format: functional; conditions: sc
Outline: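 Rats pretreated with reserpine 5 mg/kg sc 18 h before received test compound sc at 5 mL/kg in neutral solution. After decarboxylase inhibition with NSD 1015, dopa accumulation in hemispheres (mainly cortex) was measured by HPLC-electrochemical detection as an index of NE synthesis. Dose-response used 4–6 dose levels, n = 4.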

Rattus norvegicus [18] = assay: Effect evaluated in vivo on 5-HTP accumulation in limbic system at a dose 0.78 umol/kg (s.c.); format: functional; outline: as §3
Rattus norvegicus [19] = assay: Effect evaluated in vivo on 5-HTP accumulation in limbic system at a dose 0.80 umol/kg (p.o.); format: functional; outline: as §1
Rattus norvegicus [20] = assay: Effect evaluated in vivo on 5-HTP accumulation in limbic system at a dose 12.5 umol/kg (p.o.); format: functional; outline: as §1
Rattus norvegicus [21] = assay: Effect evaluated in vivo on 5-HTP accumulation in limbic system at a dose 12.5 umol/kg (s.c.); format: functional; outline: as §2
Rattus norvegicus [22] = assay: Effect evaluated in vivo on 5-HTP accumulation in NE-rich hemispheres at a 12.5 dose uM/kg(po); format: functional; outline: as §3
Rattus norvegicus [23] = assay: Effect evaluated in vivo on 5-HTP accumulation in NE-rich hemispheres at a 12.5 dose uM/kg(sc); format: functional; outline: as §3
Rattus norvegicus [24] = assay: Effect evaluated in vivo on 5-HTP accumulation in NE-rich hemispheres at a 3.1 dose uM/kg(po); format: functional; outline: as §3
Rattus norvegicus [25] = assay: Effect evaluated in vivo on 5-HTP accumulation in NE-rich hemispheres at a 3.1 dose uM/kg(sc); format: functional; outline: as §3
Rattus norvegicus [26] = assay: Effect evaluated in vivo on 5-HTP accumulation in NE-rich hemispheres at a 50 dose uM/kg(po); format: functional; outline: as §3
Rattus norvegicus [27] = assay: Effect evaluated in vivo on 5-HTP accumulation in NE-rich hemispheres at a 50 dose uM/kg(sc); format: functional; outline: as §3
Rattus norvegicus [28] = assay: Effect evaluated in vivo on 5-HTP accumulation in corpus striatum after subcutaneous administration; format: functional; conditions: sc; outline: as §3
Rattus norvegicus [29] = assay: Effect evaluated in vivo on 5-HTP accumulation in corpus striatum at a dose 0.78 umol/kg (s.c.); format: functional; outline: as §3
Rattus norvegicus [30] = assay: Effect evaluated in vivo on 5-HTP accumulation in corpus striatum at a dose 0.80 umol/kg (p.o.); format: functional; outline: as §3
Rattus norvegicus [31] = assay: The compound was tested in vivo for locomotor activity in rats at 50 umol/kg after perioral administration; format: functional
Outline: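 Reserpine-pretreated rats (5 mg/kg sc, 18 h before) received test compound orally. Photocell motility counts were accumulated over 30 min, and gross behaviour, including 5-HT syndrome, was observed.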

Rattus norvegicus [32] = assay: The compound was tested in vivo for locomotor activity in rats at 50 umol/kg after subcutaneous administration; format: functional
Outline: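 Male Sprague-Dawley rats received reserpine 5 mg/kg sc in the neck 18 h before testing. Test compound was given sc in the neck (n = 4). Rats were placed singly in photocell motility meters immediately after dosing, and counts were accumulated over 30 min (tests 9 a.m.–1 p.m.). Gross behaviour, including 5-HT syndrome, was observed throughout.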

Rattus norvegicus [33] = assay: Effect evaluated in vivo on 5-HTP accumulation in limbic system at a dose 25 umol/kg (s.c.); format: functional; outline: as §2
Rattus norvegicus [34] = assay: Effect evaluated in vivo on 5-HTP accumulation in NE-rich hemispheres at a 0.20 dose uM/kg(sc); format: functional; outline: as §3
Rattus norvegicus [35] = assay: Effect evaluated in vivo on 5-HTP accumulation in NE-rich hemispheres at a 0.39 dose uM/kg(sc); format: functional; outline: as §3
Rattus norvegicus [36] = assay: Effect evaluated in vivo on 5-HTP accumulation in corpus striatum at a dose 1.56 umol/kg (s.c.); format: functional; outline: as §3
Rattus norvegicus [37] = assay: Effect evaluated in vivo on 5-HTP accumulation in corpus striatum at a dose 100 umol/kg (s.c.); format: functional; outline: as §3
Rattus norvegicus [38] = assay: Effect evaluated in vivo on 5-HTP accumulation in corpus striatum at a dose 25 umol/kg (s.c.); format: functional; outline: as §3
Rattus norvegicus [39] = assay: Effect evaluated in vivo on 5-HTP accumulation in limbic system at a dose 0.20 umol/kg (s.c.); format: functional; outline: as §3
Rattus norvegicus [40] = assay: Effect evaluated in vivo on 5-HTP accumulation in limbic system at a dose 0.39 umol/kg (s.c.); format: functional; outline: as §3
Rattus norvegicus [41] = assay: Effect evaluated in vivo on 5-HTP accumulation in limbic system at a dose 1.56 umol/kg (s.c.); format: functional; outline: as §2
Rattus norvegicus [42] = assay: Effect evaluated in vivo on 5-HTP accumulation in limbic system at a dose 100 umol/kg (s.c.); format: functional; outline: as §2
Rattus norvegicus [43] = assay: Effect evaluated in vivo on 5-HTP accumulation in NE-rich hemispheres at a 1.56 dose uM/kg(sc); format: functional; outline: as §3
Rattus norvegicus [44] = assay: Effect evaluated in vivo on 5-HTP accumulation in NE-rich hemispheres at a 100 dose uM/kg(sc); format: functional; outline: as §3
Rattus norvegicus [45] = assay: Effect evaluated in vivo on 5-HTP accumulation in NE-rich hemispheres at a 25 dose uM/kg(sc); format: functional; outline: as §3
Rattus norvegicus [46] = assay: Effect evaluated in vivo on 5-HTP accumulation in corpus striatum at a dose 0.20 umol/kg (s.c.); format: functional; outline: as §3
Rattus norvegicus [47] = assay: Effect evaluated in vivo on 5-HTP accumulation in corpus striatum at a dose 0.39 umol/kg (s.c.); format: functional; outline: as §3

Chain of D(2) dopamine receptor (P61169 whole entry): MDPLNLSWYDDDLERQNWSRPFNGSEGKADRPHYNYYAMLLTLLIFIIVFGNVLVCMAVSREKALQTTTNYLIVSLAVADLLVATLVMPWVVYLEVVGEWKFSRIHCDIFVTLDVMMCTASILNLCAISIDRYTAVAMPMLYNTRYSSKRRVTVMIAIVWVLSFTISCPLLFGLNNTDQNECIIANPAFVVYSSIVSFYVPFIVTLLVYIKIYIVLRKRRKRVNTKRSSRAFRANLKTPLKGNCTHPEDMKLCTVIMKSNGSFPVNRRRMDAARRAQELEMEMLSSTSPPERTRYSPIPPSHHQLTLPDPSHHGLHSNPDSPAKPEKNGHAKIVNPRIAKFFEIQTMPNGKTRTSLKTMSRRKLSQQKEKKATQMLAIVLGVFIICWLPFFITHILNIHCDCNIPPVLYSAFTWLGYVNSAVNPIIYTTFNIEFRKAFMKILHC

## COc1cccc2c1CCN(CC1CC1)CC2
[1]
  IC50: 0.12 µM
D(2) dopamine receptor
  IC50: 7.6 µM
Rattus norvegicus [2]
  Control: 70%
Rattus norvegicus [3]
  Control: 67%
Rattus norvegicus [4]
  Control: 48%
Rattus norvegicus [5]
  Control: 42%
Rattus norvegicus [6]
  Control: 95%
Rattus norvegicus [7]
  Control: 102%
Rattus norvegicus [8]
  Control: 77%
Rattus norvegicus [9]
  Control: 60%
Rattus norvegicus [10]
  Control: 59%
Rattus norvegicus [11]
  Control: 68%
Rattus norvegicus [12]
  Control: 48%
Rattus norvegicus [13]
  ED50: 7 µmol/kg
Rattus norvegicus [14]
  ED50: 5.5 µmol/kg
Rattus norvegicus [15]
  ED50: 1.7 µmol/kg
Rattus norvegicus [16]
  ED50: 6.5 µmol/kg
Rattus norvegicus [17]
  ED50: 4 µmol/kg
Rattus norvegicus [18]
  Control: 84%
Rattus norvegicus [19]
  Control: 101%
Rattus norvegicus [20]
  Control: 83%
Rattus norvegicus [21]
  Control: 56%
Rattus norvegicus [22]
  Control: 89%
Rattus norvegicus [23]
  Control: 85%
Rattus norvegicus [24]
  Control: 75%
Rattus norvegicus [25]
  Control: 77%
Rattus norvegicus [26]
  Control: 50%
Rattus norvegicus [27]
  Control: 43%
Rattus norvegicus [28]
  ED50: 2.5 µmol/kg
Rattus norvegicus [29]
  Control: 88%
Rattus norvegicus [30]
  Control: 102%
Rattus norvegicus [31]
  Locomotor activity: 31
Rattus norvegicus [32]
  Locomotor activity: 107

## CCCN1CCc2ccc(O)cc2CC1
D(2) dopamine receptor
  IC50: 10 µM
Rattus norvegicus [33]
  Control: 105%
Rattus norvegicus [34]
  Control: 128%
Rattus norvegicus [35]
  Control: 119%
Rattus norvegicus [36]
  Control: 110%
Rattus norvegicus [37]
  Control: 77%
Rattus norvegicus [38]
  Control: 107%
Rattus norvegicus [39]
  Control: 122%
Rattus norvegicus [40]
  Control: 121%
Rattus norvegicus [41]
  Control: 80%
Rattus norvegicus [42]
  Control: 81%
Rattus norvegicus [43]
  Control: 114%
Rattus norvegicus [44]
  Control: 78%
Rattus norvegicus [45]
  Control: 113%
Rattus norvegicus [46]
  Control: 118%
Rattus norvegicus [47]
  Control: 106%
